Source: ChEMBL document CHEMBL1123079, “Synthesis and biological activity of a novel adenosine analogue, 3-beta-D-ribofuranosylthieno[2,3-d]pyrimidin-4-one” (1985)

Legend:
L1210 [1] = test: The compound was tested for inhibition of L-1210 leukemic cell growth at 10 e-4 M along with 10e-5 M adenosine.; format: functional, Mus musculus; parameters: scale not given: the % may be the effect or the level left
Summary of the method: (§1)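 Static suspension cultures of murine L-1210 leukemic cells were grown in Fischer's medium with test compound at 10^-4 M plus 10^-5 M adenine or 10^-5 M adenosine. Read-out was the initial growth rate, the increase in cell number during the first 24 h of incubation, relative to untreated control cells (%).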

L1210 [2] = test: The compound was tested for inhibition of L-1210 leukemic cell growth at 5 x 10 e-5 M along with 10e-5 M adenosine.; format: functional, Mus musculus; parameters: scale not given: the % may be the effect or the level left
Summary of the method: (§2)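 L-1210 cells were held in static suspension in Fischer's medium with test compound at 5 × 10^-5 M plus either 10^-5 M adenine or 10^-5 M adenosine. Cell numbers were counted, and the rate of increase over the first 24 h was taken as the initial growth rate, given as % of untreated control. Values are means, n = 2.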

L1210 [3] = test: The compound was tested for inhibition of L-1210 leukemic cell growth at 10 e-4 M; format: functional, Mus musculus; parameters: scale not given: the % may be the effect or the level left
Summary of the method: (§3)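 Murine L-1210 leukemic cells were grown in static suspension culture in Fischer's medium. Test compound was added at 5 × 10^-5 or 10^-4 M alone. Initial growth rate is the rate of increase in cell number over the first 24 h of incubation, expressed as % of untreated control. Values are mean (±SD), n = 5.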

L1210 [4] = test: The compound was tested for inhibition of L-1210 leukemic cell growth at 5 x 10 e-5 M; format: functional, Mus musculus; parameters: scale not given: the % may be the effect or the level left; summary of the method: as §3
L1210 [5] = test: The compound was tested for inhibition of L-1210 leukemic cell growth at 5 x 10 e-5 M along with 10e-5 M adenine.; format: functional, Mus musculus; parameters: scale not given: the % may be the effect or the level left; summary of the method: as §2
L1210 [6] = test: The compound was tested for inhibition of L-1210 leukemic cell growth at 10 e-4 M along with 10e-5 M adenine.; format: functional, Mus musculus; parameters: scale not given: the % may be the effect or the level left; summary of the method: as §1
L1210 [7] = test: The concentration required to inhibit the growth of L-1210 leukemic cells was evaluated; 1E-4 to 5E-4; format: functional, cell-based; details: Mus musculus
L1210 [8] = test: The concentration required (hypoxanthine+uridine) to inhibit the growth of L-1210 leukemic cells was evaluated; 2E-4 to 2E-5; format: functional, cell-based; details: Mus musculus
L1210 [9] = test: The concentration required to inhibit the growth of L-1210 leukemic cells was evaluated; 1E-4 to 1E-5; format: functional, cell-based; details: Mus musculus
L1210 [10] = test: The concentration required to inhibit the growth of L-1210 leukemic cells was evaluated; 1E-3 to 1E-4; format: functional, cell-based; details: Mus musculus
L1210 [11] = test: The concentration requiredi (cytidine+2'deoxycytidine) to inhibit the growth of L-1210 leukemic cells was evaluated; format: functional, cell-based; details: Mus musculus

In the case of `O=c1c2ccsc2ncn1C1O[C@H](CO)[C@@H](O)[C@H]1O` (some centres not stated), the Control (L1210 [1]) is reported as 50%, the Control (L1210 [2]) is reported as 57% and the Control (L1210 [3]) is reported as 16%. The Control (L1210 [4]) was 32%, the Control (L1210 [5]) was 52% and the Control (L1210 [6]) was 25%.

Work on `Nc1ccn([C@H]2C[C@H](O)[C@@H](CO)O2)c(=O)n1` yielded a Concentration (L1210 [7]) of 100 µM.

Compound `Cc1cn([C@H]2C[C@H](O)[C@@H](CO)O2)c(=O)[nH]c1=O` has a Concentration (L1210 [8]) of 200 µM and a Concentration (L1210 [9]) of 100 µM.

`O=c1ccn([C@@H]2O[C@H](CO)[C@@H](O)[C@H]2O)c(=O)[nH]1` showed a Concentration (L1210 [10]) of 1 mM.

For `Nc1ccn([C@@H]2O[C@H](CO)[C@@H](O)[C@H]2O)c(=O)n1`, the Concentration (L1210 [11]) was 100 µM and the Concentration (L1210 [10]) was 1 mM.
